Measured values reported in ChEMBL document CHEMBL1141436, “Inhibitory effects of diterpenoid alkaloids on the growth of A172 human malignant cells” (J Nat Prod, 2007).
Converted amounts (≈) assume the structure as drawn.

How the values were obtained:
[1] = Growth inhibition of human A172 cells after 6 days; format: functional, cell-based; details: a 172
[2] = Cytotoxicity against human A172 cells after 6 days; format: functional, cell-based, A 172
Procedure, shortened: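 A172 glioma cells in high-glucose DMEM with 10% heat-inactivated FBS and penicillin/streptomycin, seeded at 5 × 10^3 cells/mL (1 mL/well). After 24 h, alkaloids were added from fresh 1 mg/mL DMSO stocks (final DMSO ≤0.5%; controls DMSO-matched). Total cell number counted by particle counter after 6 days. IC50 (50% inhibition vs untreated) taken from dose–response curves; mean ± SD, ≥3 independent experiments.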

[3] = Homo sapiens, A 172, 144 h, read-out: IC50

| SMILES | relative cell growth [1] | IC50 ([2]; a 172) | IC50 [2, 3] |
| --- | --- | --- | --- |
| C=C1[C@H]2C[C@H]3C4N5C[C@]6(C)CCC[C@]47[C@H]([C@H]2OC(=O)c2ccccc2)C3(C[C@]5(OC(=O)c2ccccc2)[C@H]67)[C@@H]1O | 0.76 | 1.3 µg/mL (≈ 2.42 µM) | – |
| C=C1[C@H]2C[C@H]3C4N5C[C@]6(C)CCC[C@]47[C@H]([C@H]2OC(=O)/C=C/c2ccccc2)C3(C[C@]5(O)[C@H]67)[C@@H]1O | 0.49 | – | 0.89 µg/mL (≈ 1.94 µM) |
| C=C1[C@H]2C[C@H]3C4N5C[C@]6(C)CCC[C@]47[C@H]([C@H]2OC(=O)c2ccc(OC)cc2)C3(C[C@]5(O)[C@H]67)[C@@H]1O | 0.23 | – | 1.3 µg/mL (≈ 2.8 µM) |
| C=C1[C@H]2C[C@H]3C4N5C[C@]6(C)CCC[C@]47[C@H]([C@H]2O)C3(C[C@]5(OC(=O)/C=C/c2ccccc2)[C@H]67)[C@@H]1O | 0.97 | – | – |
| C=C1[C@H]2C[C@H]3C4N5C[C@]6(C)CCC[C@]47[C@H]([C@H]2O)C3(C[C@]5(OC(=O)c2ccccc2)[C@H]67)[C@@H]1O | 0.93 | – | – |
| C=C1[C@H]2C[C@H]3C4N5C[C@]6(C)CCC[C@]47[C@H]([C@H]2O)C3(C[C@]5(OC(=O)c2ccc(OC)cc2)[C@H]67)[C@@H]1O | 0.99 | – | – |
| C=C1[C@H]2C[C@H]3C4N5C[C@]6(C)CCC[C@]47[C@H]([C@H]2OC(=O)c2cccc(C(F)(F)F)c2)C3(CC5[C@H]67)[C@@H]1O | 0.6 | – | – |
| C=C1[C@H]2C[C@H]3C4N(Cc5ccccc5)C[C@]5(C)CCC[C@]46[C@H]([C@H]2O)C3(CC(=O)[C@H]56)[C@@H]1OCc1ccccc1 (some centres not stated) | 1.04 | – | > 5 µg/mL |
| C=C1[C@@H](O)[C@]23C[C@@H]1[C@@H](OC(=O)c1ccccc1)C[C@H]2[C@@]12C4C3C[C@@H]1[C@@](C)(CC[C@H]2O)CN4CC | 0.82 | – | – |
| C=C1[C@@H](O)[C@]23C[C@@H]1[C@@H](OC(=O)c1ccc(OC)cc1)C[C@H]2[C@@]12C4C3C[C@@H]1[C@@](C)(CC[C@H]2O)CN4CC | 0.84 | – | – |
| C=C1[C@@H](O)[C@]23C[C@@H]1[C@@H](OC(C)=O)C[C@H]2[C@@]12C4C3C[C@@H]1[C@@](C)(CC[C@H]2O)CN4CC | 0.66 | – | 5.6 µg/mL (≈ 13.9 µM) |
| COC[C@]12CC[C@H](O)[C@]34C(NC1)[C@@](O)([C@@H](OC)[C@H]23)[C@@]1(O)C[C@H](OC)[C@H]2C[C@@H]4[C@@H]1[C@H]2OC | 0.93 | – | – |
| COC[C@]12CC[C@H]3OC1NC1[C@@]34[C@@H]3C[C@H]5[C@H](OC)[C@@H]3[C@](O)(C[C@@H]5OC)[C@]1(O)[C@@H](OC)[C@H]24 | 1.14 | – | – |
| C=C1[C@H]2C[C@H]3C4N5C[C@]6(C)CCC[C@]47[C@H]([C@H]2OC(=O)c2cccc(C(F)(F)F)c2)C3(C[C@]5(O)[C@H]67)[C@@H]1O | 0.58 | – | – |
| COC[C@]12CC[C@H]3OC1NC1[C@@]34[C@@H]3C[C@H]5[C@H](O)[C@@H]3[C@](O)(C[C@@H]5OC)[C@]1(O)[C@@H](OC)[C@H]24 | 1.04 | – | – |
| CCN1C[C@]2(COC)CC[C@H](OC)[C@]34C1[C@@](O)([C@@H](OC)[C@H]23)[C@@]1(O)C[C@H](OC)[C@H]2C[C@@H]4[C@@H]1[C@H]2OC(C)=O | 0.99 | – | – |
| C=C1[C@H]2C[C@H]3C4N5C[C@]6(C)CCC[C@]47[C@H]([C@H]2O)C3(C[C@]5(O)[C@H]67)[C@@H]1OC(=O)c1ccc(OC)c(OC)c1 | 0.97 | – | 2.9 µg/mL (≈ 5.88 µM) |
| CCN1C[C@]2(COC)CC[C@H](O)[C@]34C1[C@@](O)([C@@H](OC)[C@H]23)[C@@]1(O)C[C@H](OC)[C@H]2C[C@@H]4[C@@H]1[C@H]2OC(C)=O | 1.11 | – | – |
| C=C1[C@H]2C[C@H]3C4N(Cc5ccccc5)C[C@]5(C)CCC[C@]46[C@H]([C@H]2O)C3(CC(=O)[C@H]56)[C@@H]1O (some centres not stated) | 1.01 | – | – |

| SMILES | relative cell growth [1] | IC50 ([2]; a 172) | IC50 [2, 3] |
| --- | --- | --- | --- |
| C=C1[C@H]2C[C@H]3C4N5C[C@]6(C)CCC[C@]47[C@H]([C@H]2O)C3(C[C@]5(OC(=O)c2ccc(OC)c(OC)c2)[C@H]67)[C@@H]1O | 0.84 | – | 3.7 µg/mL (≈ 7.5 µM) |
| C=C1[C@H]2C[C@H]3C4N5C[C@]6(C)CCC[C@]47[C@H]([C@H]2O)C3(C[C@]5(OC(=O)c2cccc(C(F)(F)F)c2)[C@H]67)[C@@H]1O | 1.04 | – | – |
| COC[C@]12CC[C@H](O)[C@]34C(NC1)[C@@](O)([C@@H](OC)[C@H]23)[C@@]1(O)C[C@H](OC)[C@H]2C[C@@H]4[C@@H]1[C@H]2O | 0.9 | – | – |
| C=C1[C@H]2C[C@H]3C4N5C[C@]6(C)CCC[C@]47[C@H]([C@H]2O)C3(C[C@]5(OC(=O)c2ccc([N+](=O)[O-])cc2)[C@H]67)[C@@H]1O | 0.96 | – | – |
| C=C1[C@H]2C[C@H]3C4N5C[C@]6(C)CCC[C@]47[C@H]([C@H]2OC(=O)c2ccc(OC)c(OC)c2)C3(C[C@]5(O)[C@H]67)[C@@H]1O | 0.47 | – | 1.2 µg/mL (≈ 2.43 µM) |
| C=C1[C@@H](O)[C@]23C[C@@H]1[C@@H](OC(=O)c1ccc(OC)c(OC)c1)C[C@H]2[C@@]12C4C3C[C@@H]1[C@@](C)(CC[C@H]2O)CN4CC | 0.97 | – | – |
| C=C1[C@@H](OC(C)=O)[C@]23C[C@@H]1[C@@H](OC(C)=O)C[C@H]2[C@@]12C4C3C[C@@H]1[C@@](C)(CC[C@H]2O)CN4CC | 1.03 | – | – |
| C=C1[C@@H](OC(C)=O)[C@]23C[C@@H]1[C@@H](OC(C)=O)C[C@H]2[C@@]12C4C3C[C@@H]1[C@@](C)(CC[C@H]2OC(C)=O)CN4CC | 1.02 | – | > 5 µg/mL |
| C=C1[C@H]2C[C@H]3C4N5C[C@]6(C)CCC[C@]47[C@H]([C@H]2OC(=O)c2ccc([N+](=O)[O-])cc2)C3(C[C@]5(O)[C@H]67)[C@@H]1O | 0.22 | – | 1.5 µg/mL (≈ 3.13 µM) |
| CCN1C[C@]2(COC)[C@H](O)C[C@H](OC)[C@]34C1C([C@H](OC)[C@H]23)[C@]1(OC)[C@H]2[C@@H](OC(=O)c3ccc(OC)cc3)[C@](O)(C[C@H]24)[C@@H](OC)[C@@H]1O [ALJESACONITINE A] | 0.93 | – | – |
| C=C1[C@@H](OC(C)=O)[C@]23C[C@@H]1[C@@H](O)C[C@H]2[C@@]12C4C3C[C@@H]1[C@@]1(C)CC[C@H]2OC1N4CC [DEHYDROLUCIDUSCULINE] | 1.18 | – | > 5 µg/mL |
| CCN1C[C@]2(C)CC[C@H](OC)[C@@]34C1[C@@]1(OCO[C@@]15C[C@H](OC)[C@H]1C[C@@H]3[C@@H]5[C@H]1O)[C@@H](O)[C@H]24 [DELPHELINE] | 1.1 | – | – |
| CCN1C[C@]2(COC)CC[C@H](OC)[C@]34C1C([C@H](OC)[C@H]23)[C@]1(OC(C)=O)[C@H]2[C@@H](OC(=O)c3ccccc3)[C@](O)(C[C@H]24)[C@@H](OC)[C@@H]1O [DEOXYACONITINE] | 0.99 | – | – |
| CCN1C[C@]2(COC)CC[C@H](OC)[C@]34C1C([C@H](OC)[C@H]23)[C@]1(OC(C)=O)[C@H]2[C@@H](OC(=O)c3ccc(OC)cc3)[C@](O)(C[C@H]24)[C@@H](OC)[C@@H]1O [DEOXYJESACONITINE] | 0.97 | – | – |
| COC[C@]12CN(C)C3C4[C@H](OC)[C@H]1[C@@]3([C@@H](OC)C[C@H]2O)[C@@H]1C[C@@]2(O)[C@H](OC(=O)c3ccccc3)[C@@H]1[C@]4(OC)[C@@H](O)[C@@H]2OC [HOKBUSINE A] | 1.03 | – | – |
| COC[C@@]12CC[C@H](OC)[C@]34C(C([C@H](OC)[C@H]13)[C@]1(OC(C)=O)[C@H]3[C@@H](OC(=O)c5ccccc5)[C@](O)(C[C@H]34)[C@@H](OC)[C@@H]1O)N(C)C2 [HYPACONITINE] | 1.08 | – | – |
| C=C1[C@H]2C[C@H]3C4N5C[C@]6(C)CCC[C@]47[C@H]([C@H]2O)C3(CC5[C@H]67)[C@@H]1O [KOBUSINE] | 0.76 | – | > 5 µg/mL |
| C=C1[C@H]2C[C@H]3C4N5C[C@]6(C)CCC[C@]47[C@H]([C@H]2O)C3(C[C@]5(O)[C@H]67)[C@@H]1O [PSEUDOKOBUSINE] | 0.84 | – | > 5 µg/mL |
| CC(=O)O[C@H]1C[C@H]2C3C4C[C@@H]5[C@@]6(C)CC[C@H](OC(C)=O)[C@@]5(C4N(C)C6)[C@@H]3[C@H]1[C@@]1(CO1)[C@H]2O (some centres not stated) [YESOXINE] | 1.01 | – | > 5 µg/mL |
